Measurements: ChEMBL document CHEMBL1124081, “Synthesis and antiulcer activity of 5,11-dihydro[1]benzoxepino[3,4-b]pyridines” (J Med Chem, 1988)
“And” between values parts separate entries of the source, which are not always exact repeats. Identical values can stand only once.

Assays:
[1] = biological target: T1, Muscarinic acetylcholine receptor (Rattus norvegicus) (UniProt P08482+P08483+P08485+P08911+P10980); experiment: Percentage inhibition for Muscarinic acetylcholine receptor at concentration 10 e-5M
How it was run: (§1)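 Rat striatum homogenized in 10 vol distilled water, diluted to 200 vol of wet tissue weight with 50 mM Na-K phosphate buffer pH 7.4 (1 mL ≈ 5 mg wet tissue). [3H]quinuclidinyl benzilate (final 1.26 nM) plus drug in 10% ethanol, 37 °C for 60 min. Nonspecific binding defined with dexetimide (final 1 μM). Rapid GF/B filtration, three ice-cold buffer rinses, liquid scintillation counting.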

Rattus norvegicus [2] = experiment: The antiulcer activity against stress-induced ulcer in rats by 30 mg/kg peroral administration.; assay type: functional; settings: route oral
How it was run: (§2)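 Rats, 190-210 g, fasted 17 h with water allowed. Compound given orally 10 min before stress, 0.5 mL/100 g. Restrained in stress cage and immersed in 23 ± 1 °C water for 7 h without food or water. CO2 kill, stomach opened along greater curvature, total glandular ulcer length (mm) measured. % inhibition = (control − treated)/control × 100. Student's t test.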

Rattus norvegicus [3] = experiment: Inhibition of stress-induced ulcer formation in rats by 10 mg/kg p.o. administration.; assay type: functional; settings: for inhibition in vivo at 10 mg/kg: Rattus norvegicus; for Inhibition: 10 mg/kg; how it was run: as §2
[4] = biological target: T1, Muscarinic acetylcholine receptor (Rattus norvegicus); experiment: Percentage inhibition for Muscarinic acetylcholine receptor at concentration 10 e-6M; assay type: protein assay; how it was run: as §1
[5] = biological target: Muscarinic acetylcholine receptor; experiment: Binding affinity was measured for Muscarinic acetylcholine receptor; assay type: protein assay; how it was run: as §1
[6] = biological target: T1, Muscarinic acetylcholine receptor (Rattus norvegicus); experiment: Percentage inhibition […] concentration 10 e-5M; assay type: protein assay

| SMILES | inhibition in vivo at 30 mg/kg (Rattus norvegicus [2]) | inhibition in vivo at 10 mg/kg (Rattus norvegicus [3]; po) | further results |
| --- | --- | --- | --- |
| CCN(CC)CCNC1c2ccccc2OCc2ncccc21 (single isomer, unassigned) [listing 1 of 2 here] |  |  | inhibition [1]: 38% |
| CCN(CC)CCNC1c2ccccc2SCc2ncccc21 (stereo not given) | 19% |  |  |
| CCN(CC)CC(=O)NC1c2ccccc2OCc2ncccc21 (stereo not given) | 16% | 10% |  |
| CCN(CC)CC(C)NC1c2ccccc2OCc2ncccc21 (stereo not given) | 62% |  |  |
| c1cncc(NC2c3ccccc3OCc3ncccc32)c1 (stereo not given) | 15% |  |  |
| CN1CCN(CC(=O)NC2c3ccccc3OCc3ncccc32)CC1 (stereo not given) | < 56% | 31% | inhibition [4]: 3% |
| CCN(CC)CCNC1c2ccccc2OCc2ncccc21 (single isomer, unassigned; (+)) |  | < 63% | Ki [5]: 3 µM |
| c1ccc2c(c1)OCc1ncccc1C2NCCN1CCCC1 (stereo not given) | 72% | 68% |  |
| Cc1ccc2c(c1)C(N1CCN(C)CC1)c1cccnc1CO2 (stereo not given) | 7% |  |  |
| CC(C)N(CC(=O)NC1c2ccccc2OCc2ncccc21)C(C)C (stereo not given) | < 45% | 17% | inhibition [6]: 12% |
| c1ccc2c(c1)OCc1ncccc1C2NCCN1CCOCC1 (stereo not given) | 73% | 7% |  |
| CCN(CC)CCNC1c2cc(Cl)ccc2OCc2ncccc21 (stereo not given) | 30% |  |  |
| O=C(Cn1ccnc1)NC1c2ccccc2OCc2ncccc21 (stereo not given) | 12% | 6% |  |
| c1ccc2c(c1)OCc1ncccc1C2NC1CN2CCC1CC2 (stereo not given) | 36% |  |  |
| CCN1CCCC(NC2c3ccccc3OCc3ncccc32)C1 (stereo not given) | 67% |  |  |
| CC1CCCC(C)N1CCNC1c2ccccc2OCc2ncccc21 (stereo not given) | < 64% |  | inhibition [4]: 3% |
| CC1CC[C@H](C)N1CCNC1c2ccccc2OCc2ncccc21 (stereo not given in full) | 69% | 64% |  |
| CCN(CC)CCNC1c2cc(F)ccc2OCc2ncccc21 (stereo not given) | < 87% | < 53% |  |

| SMILES | inhibition in vivo at 30 mg/kg (Rattus norvegicus [2]) | inhibition in vivo at 10 mg/kg (Rattus norvegicus [3]; po) | further results |
| --- | --- | --- | --- |
| c1ccc2c(c1)OCc1ncccc1C2NCCN1CCCCC1 (stereo not given) | 52% |  |  |
| CCN(CC)CCNC1c2cccnc2COc2c(C)cccc21 (stereo not given) | < 48% | < 36% |  |
| CC1CCC(C)N1CCNC1c2ccccc2OCc2ncccc21 (stereo not given) | 94% | 67% |  |
| CN1CCN(C2c3ccccc3OCc3ncccc32)CC1 (stereo not given) | 76% |  | inhibition in vivo at 10 mg/kg (Rattus norvegicus [3]; route oral): 28% |
| CCN(CC)CCN(C(C)=O)C1c2ccccc2OCc2ncccc21 (stereo not given) | 0% |  |  |
| NCCNC1c2ccccc2OCc2ncccc21 (stereo not given) | 19% |  |  |
| CN1CCN(CC(=O)N2c3ccccc3C(=O)Nc3cccnc32)CC1 [PIRENZEPINE] | < 86% | < 67% |  |
| CCNCCNC1c2ccccc2OCc2ncccc21 (stereo not given) | < 55% |  |  |
| CCN(CC)CCNC1c2cc(C)ccc2OCc2ncccc21 (stereo not given) | 40% |  |  |
| CCN(CC)CCN(CC)C1c2ccccc2OCc2ncccc21 (stereo not given) | 33% |  | inhibition [1]: 15% |
| CN(C)CCNC1c2ccccc2OCc2ncccc21 (stereo not given) | 85% | 24% |  |
| CCN(CC)CCCNC1c2ccccc2OCc2ncccc21 (stereo not given) | 55% | 34% |  |
| CCN(CC)CCNC1c2ccccc2OCc2ncccc21 (stereo in doubt; 11) | 85% |  | Ki [5]: 1.6 µM; Inhibition (Rattus norvegicus [3]; route oral): 65% and 57% |
| CC(C)N(CCNC1c2ccccc2OCc2ncccc21)C(C)C (stereo not given) | 88% | 61% |  |
| CCN(CC)CCNC1c2ccccc2OCc2ncccc21 (single isomer, unassigned) [listing 2 of 2 here] |  |  | Ki [5]: 1.1 µM; Inhibition (Rattus norvegicus [3]; route oral): <55% |
| CCN(CC)CCNC1c2ccccc2Oc2ncccc21 (stereo not given) | < 60% | 18% |  |
| CN/C(=N\CCSCc1nc[nH]c1C)NC#N [CIMETIDINE] | < 39% |  | inhibition in vivo at 10 mg/kg (Rattus norvegicus [3]; route oral): 33% |
